Screening data (PubChem BioAssay)
Most compounds without a hit are left out; they make up all but 6.3% or so of the library.
MT1-MMP txn act: MT1-MMP promoter transcription activation; HT1080 MT1-MMP promoter luciferase reporter, luminescence, overnight; hits give high values; activation factor at 10 µM; 0.16% of 86,000 active; AID 750;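 active means activation factor of at least 2 for MT1-MMP transcription at 10 µM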
M1 agonist: agonists of M1 muscarinic receptor; CHO-M1 cells, Fluo-4 calcium fluorescence, agonist mode; hits give high values; B-score at 10 µM; 3% of 64,000 active; AID 626;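 active means fluorescence rise, raw or as B-score row- and column-corrected plate score, outside the 99.7% band of its plate's samples, either direction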
RORa activator: activators of human nuclear receptor RORA. P35398. CHO-K1 Gal4-RORA LBD luciferase reporter, luminescence; percent increase over mock-subtracted basal signal. activation, % at 10 µM. 1.5% of 65,000 active. AID 560;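 active means activation above the mean of all tested compounds plus 3 SD, cut at about 49% in these data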
Target sequence (P35398 whole entry, looked up, the tested form may be a part): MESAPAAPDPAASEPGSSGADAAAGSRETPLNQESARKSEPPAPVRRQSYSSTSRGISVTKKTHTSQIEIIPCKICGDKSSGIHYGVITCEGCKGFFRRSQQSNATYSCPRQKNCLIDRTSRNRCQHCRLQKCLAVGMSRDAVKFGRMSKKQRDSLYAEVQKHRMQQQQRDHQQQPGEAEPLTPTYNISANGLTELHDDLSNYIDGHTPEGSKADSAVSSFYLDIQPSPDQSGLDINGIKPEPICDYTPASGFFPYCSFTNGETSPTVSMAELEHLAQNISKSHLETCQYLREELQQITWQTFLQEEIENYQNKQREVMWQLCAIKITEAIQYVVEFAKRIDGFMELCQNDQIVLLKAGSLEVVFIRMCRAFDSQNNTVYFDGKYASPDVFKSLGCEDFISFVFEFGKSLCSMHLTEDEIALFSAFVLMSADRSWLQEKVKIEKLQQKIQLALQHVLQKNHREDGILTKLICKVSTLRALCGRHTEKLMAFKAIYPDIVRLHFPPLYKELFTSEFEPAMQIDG
M1 antagonist: M1 muscarinic receptor (rat) antagonism; P08482; CHO-M1 cells, Fluo-4 calcium, ACh EC80 antagonist mode; hits give low values; B-score at 10 µM; 3.4% of 64,000 active; AID 628;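 active means calcium fluorescence response, raw or row-and-column corrected B-score, differing from the plate sample mean either way at a set confidence level, mostly lower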
SF1 activator: activators of human nuclear receptor SF-1. CHO-K1 Gal4-SF-1 LBD luciferase reporter; % increase over DMSO SF-1-specific signal. activation, % at 10 µM. 1.9% of 65,000 active;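 active means activation above the mean activation of all tested compounds plus 3 SD, cut at about 50% in these data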
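Assay system: CHO-K1 cells co-transfected with Gal4 DBD–human SF-1 LBD, 5xGal4 luciferase reporter; doses: 10 µM only; incubation: 20 h compound exposure at 37 °C after 1 h cell settling; signal: luciferase light emission; evaluation: percent activation versus DMSO; repeats: one test per compound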
M1 agonist conf: confirmation of rat M1 muscarinic receptor agonists | 19% of 1,700 active | fluorescence change (max-min) at 10 µM | CHO-M1 cells, Fluo-4 calcium fluorescence, agonist mode; actives lie on both sides | shares compounds with M1 agonist;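 active means fluorescence change differs from the solvent-only DMSO control mean at a set confidence level in both duplicate runs; inconclusive means differs from solvent-only control mean in just one of two runs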;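 further: an EC20 dose of acetylcholine follows compound addition during the same imaging run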
M4 ag counter: counter-screen for M1 agonists: activity at rat M4 receptor | shares compounds with M1 agonist | CHO M4/Gqi5 cells, Fluo-4 calcium fluorescence, agonist mode; actives lie on both sides | fluorescence change (max-min) at 10 µM | 9% of 1,700 active | AID 1741;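 active means fluorescence change differing from the plate's solvent-only control wells at 99.7% confidence in both duplicates, whether higher or lower; inconclusive means differs from solvent controls in only one of two duplicates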
Numbers stand for hits; 0 = inactive; ? = inconclusive; - = no result shown.

SMILES | MT1-MMP txn act | M1 agonist | RORa activator | M1 antagonist | SF1 activator | M1 agonist conf | M4 ag counter
CC(C)OC(=O)c1c2nc3ccccc3nc2n2c1[nH]c(=O)c1ccccc12 | 0 | 7.94 | 0 | 0 | 0 | 73.5 | 0
CCOC(=O)c1cc2c(=O)n3ccccc3nc2n(Cc2ccco2)c1=NC(=O)c1cccnc1 | 0 | 6.21 | 0 | 0 | 0 | 146 | 0
O=c1[nH]c2ccccc2c(=O)n1CCCO | 0 | - | - | - | - | - | -
CNC(=O)NC(=O)CSc1ccc(NC(C)=O)cc1 | 0 | 0 | 0 | 0 | 0 | - | -
CN=C1CC(C)(C)CC(=O)/C1=C(/O)CCC(=O)NC | 0 | 0 | 0 | 0 | 0 | - | -
CCOC(=O)C1CCCN(C(=O)c2cc(Nc3ccc(OC)cc3OC)nc3ccccc23)C1 (configuration not stated) | 0 | - | - | - | - | - | -
CC(=O)Nc1ccc(NC(=O)CN(c2ccccc2Cl)S(C)(=O)=O)cc1 | 0 | 0 | 0 | 0 | 0 | - | -
O=c1cc(CNC2CCCCC2)c2ccccc2[nH]1 | 0 | -3 | 0 | 0 | 0 | ? | 0
Cc1cc(C)c(S(=O)(=O)c2ccccc2)c(OC(=O)c2cc(F)c(F)cc2Cl)n1 | 0 | - | - | - | - | - | -
O=C(Nc1ccc(Cc2ccncc2)cc1)c1ccc(S(=O)(=O)N2CCOCC2)cc1 | 0 | 12.6 | 0 | -2.55 | 0 | 0 | ?
O=S(=O)(Nc1cccnc1)c1ccc(Cl)cc1 | 0 | - | - | - | - | - | -
COc1ccc(C(=O)CSc2nc(SC)ns2)cc1OC | 0 | -2.84 | 0 | 0 | 0 | 0 | 0
COc1cc2[nH]c(=O)n(CCCCCC(=O)N3CCN(c4ccccn4)CC3)c(=O)c2cc1OC | 0 | 7.24 | 0 | 0 | 0 | 0 | 0
CC(C)N=Cc1c(O)[nH]c2ccccc12 | 0 | - | - | - | - | - | -
CCSc1nnc(NC(=O)c2ccccn2)s1 | 0 | 11.2 | 0 | 0 | 0 | ? | 0
O=C(NCCc1ccc(Cl)cc1)C1CCN(S(=O)(=O)N2CCCCC2)CC1 | 0 | 1.88 | 0 | 0 | 0 | ? | 0
O=S(=O)(NCc1ccccc1)c1cnc[nH]1 | 0 | 0 | 0 | 0 | 0 | - | -
Cc1cccc(NC(=S)N(CCN(C)C)C(C)c2ccccn2)c1 (configuration not stated) | 0 | - | - | - | - | - | -
CC(=O)NC(CCS(C)(=O)=O)C(=O)Nc1ccc(Cl)c(Cl)c1 (configuration not stated) | 0 | 2.91 | 0 | 0 | 0 | 0 | 0
COc1cccc(N2CCN(c3ncnc4c3[nH]c3ccccc34)CC2C)c1 (configuration not stated) | 0 | 11.2 | 0 | -3.44 | 0 | ? | 0
COc1ccc2[nH]c(=O)c(CN(Cc3nnnn3Cc3ccc(F)cc3)CC3CCCO3)cc2c1 (configuration not stated) | 0 | 2.61 | 0 | 0 | 0 | 0 | 0
Cc1cc(Cl)ccc1OCc1nc(-c2ccc(O)cc2)n[nH]1 | 0 | 4.36 | 0 | 0 | 0 | 0 | 0
O=c1oc2c3c4c(cc2c2c1CCC2)OCCN4CCC3 | 0 | 23.6 | 0 | 0 | 0 | 111 | 0
O=C(c1cc(-c2ccncc2)nc2ccccc12)N1CCN(c2ccc(N3CCOCC3)nn2)CC1 | 0 | 4.77 | 0 | 0 | 0 | 0 | 0
CCc1nnc(NC(=O)C2CC(=O)N(c3ccc(C)cc3)C2)s1 (configuration not stated) | 0 | 0 | 0 | 0 | 0 | - | -
SMILES | MT1-MMP txn act | M1 agonist | RORa activator | M1 antagonist | SF1 activator | M1 agonist conf | M4 ag counter
Cc1ccc(S(=O)(=O)c2cccc(S(=O)(=O)N3CCCC3)c2)cc1S(=O)(=O)N1CCCC1 | 0 | 4.18 | 0 | -6.43 | 0 | 0 | ?
CCN=C1SC(C(=O)NCCc2ccccc2)CC(=O)N1CC (configuration not stated) | 0 | 4.75 | 0 | 0 | 0 | ? | 0
O=S(=O)(Nc1cccnc1)c1ccc(C2CCCCC2)cc1 | 0 | 7.1 | 0 | -3.1 | 0 | 0 | 0
COc1ccc2[nH]c(=O)c(CN(Cc3cccnc3)C(=O)Nc3ccccc3)cc2c1 | 0 | 3.51 | 0 | 0 | 0 | -27.9 | ?
O=C1NCCc2c1[nH]c1ccccc21 | 0 | - | - | - | - | - | -
CCn1c(SCC(=O)Nc2cc(C)ccc2C)nc2c(c1=O)SC(C)C2 (configuration not stated) | 0 | 1.3 | 0 | 0 | 0 | 0 | ?
CCn1c(SCC(N)=O)nnc1-c1ccc2[nH]c(C)c(C)c2c1 | 0 | 0 | 0 | 0 | 0 | - | -
CC(=O)N1CCN(C2=Nc3cccc4cccc2c34)CC1 | 0 | 9.47 | 0 | 0 | 0 | 101 | 92.1
CNc1ccccc1-n1ccc(-c2ccccc2)n1 | 0 | 3.61 | 0 | 0 | 0 | 0 | 0
CC1CCCCC1NS(=O)(=O)c1ccc(S(=O)(=O)NCc2ccncc2)cc1 (configuration not stated) | 0 | 3.5 | 0 | 0 | 0 | 0 | 0
CC(C)COC(=O)NCCOC(=O)Nc1cccc(Cl)c1 | 0 | 7.52 | 0 | -2.16 | 0 | 0 | -84.9
O=C(NCC(=O)N(Cc1cccs1)C(C(=O)NC1CCCC1)c1ccco1)c1cccs1 (configuration not stated) | 0 | 3.2 | 0 | 0 | 0 | 0 | ?
O=C(c1ccco1)N1CCN(c2ncnc3c2cnn3-c2ccccc2)CC1 | 0 | 0 | 0 | 0 | 0 | - | -
COc1ccccc1NC(=O)N(Cc1cc2cc(OC)c(OC)cc2[nH]c1=O)CC1CCCO1 (configuration not stated) | 0 | 0 | 0 | 0 | 0 | - | -
CCC(=O)N1CCN(c2ccccc2NC(=O)COc2ccccc2Cl)CC1 | 0 | 4.28 | 0 | 0 | 0 | ? | 0
CCOC(=O)C1=C(C)NC(C)=C(C(=O)OCC)C1c1ccc(OC)cc1 | 0 | 1.86 | 0 | 0 | 0 | 0 | 0
COc1ccc(C2C(C(=O)Nc3ccccc3)=C(C)Nc3nc(CCCO)nn32)cc1 (configuration not stated) | 0 | 0 | 0 | 0 | 0 | - | -
Nc1c(C(=O)NCc2ccc3c(c2)OCO3)c2nc3ccccc3nc2n1CCCN1CCOCC1 | 0 | -2.57 | 0 | 0 | 0 | 0 | 0
CC(=O)c1ccc(NC(=O)CSc2nnc(-c3ccoc3C)n2Cc2ccccc2)cc1 | 0 | 27.2 | 0 | 0 | 0 | ? | -75.5
CC(=O)Nc1c2c3c(cccc3n(C)c1=O)C(=O)c1ccccc1-2 | 0 | 9.43 | 0 | 0 | 0 | 67.9 | ?
COC(=O)C1=C(N)Oc2cc(C)n(CCCn3ccnc3)c(=O)c2C1c1cccc(Cl)c1 (configuration not stated) | 0 | 0 | 0 | 0 | 0 | - | -
